Experimental data collected from several papers.
Protocols differ between the studies behind these lines.
EGFR: Epidermal growth factor receptor (EGFR, Homo sapiens, UniProt P00533)

Compound	target	assay	measurement	result
C=CC(=O)Nc1cc(Nc2nccc(-c3cn(C4CC4)c4ccccc34)n2)c(OC)cc1N(C)CCN(C)C	Epidermal growth factor receptor (EGFR, Homo sapiens, UniProt P00533, G719S)	enzyme activity, inhibitor, TR-FRET	IC50	82.8 nM
CCN(CC)C/C=N/NC(=O)Nc1cc2c(Nc3ccc(F)c(Cl)c3)ncnc2cc1O[C@H]1CCOC1	EGFR	enzyme activity, inhibitor	IC50	0.4 nM
COc1cc2ncc(-c3ccccc3)nc2cc1OC	EGFR	binding	Kd	> 10000 nM
CC#CC(=O)N1CC[C@@H](n2cc(-c3ccc(Oc4c(F)cccc4F)cc3)c3c(N)n[nH]c(=O)c32)C1	EGFR	binding, competition with immobilised ligand	Kd	270 nM
C=C(Cl)C(=O)Nc1cc(Nc2nc(Nc3cnn(C)c3)c3sccc3n2)c(OC)cc1N(C)CCN(C)C	Epidermal growth factor receptor (EGFR, Homo sapiens, UniProt P00533, C797S/L858R/T790M)	enzyme activity, inhibitor, ELISA	IC50	> 1000 nM
COc1cc2ncnc(Nc3ccc(O)cc3)c2cc1OC	EGFR	binding	Kd	26 nM
O=C(N/N=C/c1cccn1CCCN1CCCCC1)Nc1cc2c(Nc3ccc(F)c(Cl)c3)ncnc2cc1O[C@H]1CCOC1	EGFR	enzyme activity, inhibitor	IC50	0.8 nM
C=C(Cl)C(=O)Nc1cc(Nc2nc(N3CCc4sccc4C3)c3sccc3n2)c(OC)cc1N(C)CCN(C)C	EGFR	enzyme activity, inhibitor, ELISA	IC50	996 nM
